From ChEMBL document CHEMBL1122840, “SAR studies in the field of calcium(II) antagonists. Effect of modifications at the tetrasubstituted carbon of verapamil-like compounds” (1985)

species on record: Cavia porcellus; test: Heart rate of isolated guinea pig heart at dose 5 (ug/heart); assay type: functional
Summary of the method: (§1)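 Rate was derived from the left ventricular pressure tracing of the perfused heart. Drug dissolved in perfusion liquid was given as a 1-min side-arm injection into the aortic inflow cannula after 30-min stabilization, at constant volume. Six preparations per compound; values expressed as mean, SE and percent of basal for each dose.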

Q: `COc1ccc(CCN(C)CCCC(c2ccccc2)c2ccccc2)cc1OC.O=C(O)C(=O)O` was tested. Which HR did it give?
A: 152 beats min-1

Q: For `COc1ccc(CCN(C)CCC=C(c2ccccc2)c2ccccc2)cc1OC.O=C(O)C(=O)O`, which HR is on record?
A: 150 beats min-1

Q: How did the HR turn out when `COc1ccc(CCN(C)CCCC2(C#N)c3ccccc3-c3ccccc32)cc1OC.O=C(O)C(=O)O` was run?
A: 205 beats min-1

Q: `COc1ccc(CCN(C)CCCC(C#N)(c2ccccc2)c2ccccc2)cc1OC.[O-][Cl+3]([O-])([O-])O` was tested. Which HR did it give?
A: 158.3 beats min-1

Q: Which HR does the source give for `COc1ccc(CCN(C)CCCC(c2ccccc2)(c2ccccc2)C(C)C)cc1OC.O=C(O)C(=O)O` here?
A: 150.7 beats min-1

species on record: Cavia porcellus; test: Left ventricular pressure of isolated guinea pig heart at dose 0.005 (ug/heart); assay type: functional, Cardiac ventricle
Summary of the method: (§2)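 Perfused heart, 30-min stabilization, then a 1-min constant-volume injection of drug dissolved in perfusion liquid via a side arm of the aortic inflow cannula. Six preparations per compound; mean, SE and percent of basal value were calculated for each dose.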

Q: For `COc1ccc(CCN(C)CCCC(c2ccccc2)c2ccccc2)cc1OC.O=C(O)C(=O)O`, which LVP is on record?
A: 67.5 mmHg

Q: `COc1ccc(CCN(C)CCC=C(c2ccccc2)c2ccccc2)cc1OC.O=C(O)C(=O)O` was tested. Which LVP did it give?
A: 75.7 mmHg

Q: For `COc1ccc(CCN(C)CCCC2(C#N)c3ccccc3-c3ccccc32)cc1OC.O=C(O)C(=O)O`, which LVP is on record?
A: 43.3 mmHg

Q: With `COc1ccc(CCN(C)CCCC(C#N)(c2ccccc2)c2ccccc2)cc1OC.[O-][Cl+3]([O-])([O-])O` as the compound, how does the LVP read?
A: 31.6 mmHg

Q: `COc1ccc(CCN(C)CCCC(c2ccccc2)(c2ccccc2)C(C)C)cc1OC.O=C(O)C(=O)O` was tested. Which LVP did it give?
A: 74.3 mmHg

species on record: Cavia porcellus; test: Left ventricular pressure of isolated guinea pig heart at dose 5 (ug/heart); assay type: functional, Cardiac ventricle; summary of the method: as §2

Q: Which LVP does the source give for `COc1ccc(CCN(C)CCCC(c2ccccc2)c2ccccc2)cc1OC.O=C(O)C(=O)O` here?
A: 66.7 mmHg

Q: With `COc1ccc(CCN(C)CCC=C(c2ccccc2)c2ccccc2)cc1OC.O=C(O)C(=O)O` as the compound, how does the LVP read?
A: 75.7 mmHg

Q: How did the LVP turn out when `COc1ccc(CCN(C)CCCC2(C#N)c3ccccc3-c3ccccc32)cc1OC.O=C(O)C(=O)O` was run?
A: 39.5 mmHg

Q: How did the LVP turn out when `COc1ccc(CCN(C)CCCC(C#N)(c2ccccc2)c2ccccc2)cc1OC.[O-][Cl+3]([O-])([O-])O` was run?
A: 26.8 mmHg

Q: `COc1ccc(CCN(C)CCCC(c2ccccc2)(c2ccccc2)C(C)C)cc1OC.O=C(O)C(=O)O` was tested. Which LVP did it give?
A: 65.3 mmHg

species on record: Cavia porcellus; test: Coronary perfusion pressure of isolated guinea pig heart at dose 5 (ug/heart); assay type: functional
Summary of the method: (§3)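 Heart perfused via an aortic inflow cannula; coronary perfusion pressure was recorded in that cannula with a pressure transducer. After 30-min stabilization, drug dissolved in perfusion liquid was injected through a side arm over 1 min, at constant volume. Six preparations per compound; mean, SE and percent of basal value were calculated for each dose.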

Q: `COc1ccc(CCN(C)CCCC(c2ccccc2)c2ccccc2)cc1OC.O=C(O)C(=O)O` was tested. Which CPP did it give?
A: 47.3 mmHg

Q: `COc1ccc(CCN(C)CCC=C(c2ccccc2)c2ccccc2)cc1OC.O=C(O)C(=O)O` was tested. Which CPP did it give?
A: 47.3 mmHg

Q: Which CPP does the source give for `COc1ccc(CCN(C)CCCC2(C#N)c3ccccc3-c3ccccc32)cc1OC.O=C(O)C(=O)O` here?
A: 41.2 mmHg

Q: Which CPP does the source give for `COc1ccc(CCN(C)CCCC(C#N)(c2ccccc2)c2ccccc2)cc1OC.[O-][Cl+3]([O-])([O-])O` here?
A: 68.7 mmHg

Q: With `COc1ccc(CCN(C)CCCC(c2ccccc2)(c2ccccc2)C(C)C)cc1OC.O=C(O)C(=O)O` as the compound, how does the CPP read?
A: 49.3 mmHg

species on record: Cavia porcellus; test: Heart rate of isolated guinea pig heart at dose 0.05 (ug/heart); assay type: functional; summary of the method: as §1

Q: For `COc1ccc(CCN(C)CCCC(c2ccccc2)c2ccccc2)cc1OC.O=C(O)C(=O)O`, which HR is on record?
A: 152 beats min-1

Q: With `COc1ccc(CCN(C)CCC=C(c2ccccc2)c2ccccc2)cc1OC.O=C(O)C(=O)O` as the compound, how does the HR read?
A: 150 beats min-1

Q: Which HR does the source give for `COc1ccc(CCN(C)CCCC2(C#N)c3ccccc3-c3ccccc32)cc1OC.O=C(O)C(=O)O` here?
A: 209.7 beats min-1

Q: `COc1ccc(CCN(C)CCCC(C#N)(c2ccccc2)c2ccccc2)cc1OC.[O-][Cl+3]([O-])([O-])O` was tested. Which HR did it give?
A: 160.2 beats min-1

Q: With `COc1ccc(CCN(C)CCCC(c2ccccc2)(c2ccccc2)C(C)C)cc1OC.O=C(O)C(=O)O` as the compound, how does the HR read?
A: 154.7 beats min-1

species on record: Cavia porcellus; test: Left ventricular pressure of isolated guinea pig heart at dose 0.05 (ug/heart); assay type: functional, Cardiac ventricle; summary of the method: as §2

Q: `COc1ccc(CCN(C)CCCC(c2ccccc2)c2ccccc2)cc1OC.O=C(O)C(=O)O` was tested. Which LVP did it give?
A: 67.5 mmHg

Q: Which LVP does the source give for `COc1ccc(CCN(C)CCC=C(c2ccccc2)c2ccccc2)cc1OC.O=C(O)C(=O)O` here?
A: 75.3 mmHg

Q: For `COc1ccc(CCN(C)CCCC2(C#N)c3ccccc3-c3ccccc32)cc1OC.O=C(O)C(=O)O`, which LVP is on record?
A: 41.7 mmHg

Q: For `COc1ccc(CCN(C)CCCC(C#N)(c2ccccc2)c2ccccc2)cc1OC.[O-][Cl+3]([O-])([O-])O`, which LVP is on record?
A: 28.6 mmHg

Q: `COc1ccc(CCN(C)CCCC(c2ccccc2)(c2ccccc2)C(C)C)cc1OC.O=C(O)C(=O)O` was tested. Which LVP did it give?
A: 65.3 mmHg

species on record: Cavia porcellus; test: Heart rate of isolated guinea pig heart at dose 0.005 (ug/heart); assay type: functional; summary of the method: as §1

Q: Which HR does the source give for `COc1ccc(CCN(C)CCCC(c2ccccc2)c2ccccc2)cc1OC.O=C(O)C(=O)O` here?
A: 152 beats min-1

Q: Which HR does the source give for `COc1ccc(CCN(C)CCC=C(c2ccccc2)c2ccccc2)cc1OC.O=C(O)C(=O)O` here?
A: 150 beats min-1

Q: With `COc1ccc(CCN(C)CCCC2(C#N)c3ccccc3-c3ccccc32)cc1OC.O=C(O)C(=O)O` as the compound, how does the HR read?
A: 211.5 beats min-1

Q: How did the HR turn out when `COc1ccc(CCN(C)CCCC(C#N)(c2ccccc2)c2ccccc2)cc1OC.[O-][Cl+3]([O-])([O-])O` was run?
A: 162 beats min-1

Q: `COc1ccc(CCN(C)CCCC(c2ccccc2)(c2ccccc2)C(C)C)cc1OC.O=C(O)C(=O)O` was tested. Which HR did it give?
A: 155.3 beats min-1

species on record: Cavia porcellus; test: Heart rate of isolated guinea pig heart at dose 0.5 (ug/heart); assay type: functional; summary of the method: as §1

Q: Which HR does the source give for `COc1ccc(CCN(C)CCCC(c2ccccc2)c2ccccc2)cc1OC.O=C(O)C(=O)O` here?
A: 152 beats min-1

Q: How did the HR turn out when `COc1ccc(CCN(C)CCC=C(c2ccccc2)c2ccccc2)cc1OC.O=C(O)C(=O)O` was run?
A: 150 beats min-1

Q: Which HR does the source give for `COc1ccc(CCN(C)CCCC2(C#N)c3ccccc3-c3ccccc32)cc1OC.O=C(O)C(=O)O` here?
A: 206 beats min-1

Q: For `COc1ccc(CCN(C)CCCC(C#N)(c2ccccc2)c2ccccc2)cc1OC.[O-][Cl+3]([O-])([O-])O`, which HR is on record?
A: 159.8 beats min-1

Q: How did the HR turn out when `COc1ccc(CCN(C)CCCC(c2ccccc2)(c2ccccc2)C(C)C)cc1OC.O=C(O)C(=O)O` was run?
A: 150 beats min-1

species on record: Cavia porcellus; test: Left ventricular pressure of isolated guinea pig heart at dose 0.5 (ug/heart); assay type: functional, Cardiac ventricle; summary of the method: as §2

Q: For `COc1ccc(CCN(C)CCCC(c2ccccc2)c2ccccc2)cc1OC.O=C(O)C(=O)O`, which LVP is on record?
A: 67.4 mmHg

Q: `COc1ccc(CCN(C)CCC=C(c2ccccc2)c2ccccc2)cc1OC.O=C(O)C(=O)O` was tested. Which LVP did it give?
A: 75.7 mmHg

Q: How did the LVP turn out when `COc1ccc(CCN(C)CCCC2(C#N)c3ccccc3-c3ccccc32)cc1OC.O=C(O)C(=O)O` was run?
A: 41.3 mmHg

Q: For `COc1ccc(CCN(C)CCCC(C#N)(c2ccccc2)c2ccccc2)cc1OC.[O-][Cl+3]([O-])([O-])O`, which LVP is on record?
A: 27.8 mmHg

Q: How did the LVP turn out when `COc1ccc(CCN(C)CCCC(c2ccccc2)(c2ccccc2)C(C)C)cc1OC.O=C(O)C(=O)O` was run?
A: 66.7 mmHg

species on record: Cavia porcellus; test: Coronary perfusion pressure of isolated guinea pig heart at dose 0.05 (ug/heart); assay type: functional; summary of the method: as §3

Q: How did the CPP turn out when `COc1ccc(CCN(C)CCCC(c2ccccc2)c2ccccc2)cc1OC.O=C(O)C(=O)O` was run?
A: 48 mmHg

Q: `COc1ccc(CCN(C)CCC=C(c2ccccc2)c2ccccc2)cc1OC.O=C(O)C(=O)O` was tested. Which CPP did it give?
A: 51 mmHg

Q: For `COc1ccc(CCN(C)CCCC2(C#N)c3ccccc3-c3ccccc32)cc1OC.O=C(O)C(=O)O`, which CPP is on record?
A: 42 mmHg

Q: With `COc1ccc(CCN(C)CCCC(C#N)(c2ccccc2)c2ccccc2)cc1OC.[O-][Cl+3]([O-])([O-])O` as the compound, how does the CPP read?
A: 72.6 mmHg

Q: Which CPP does the source give for `COc1ccc(CCN(C)CCCC(c2ccccc2)(c2ccccc2)C(C)C)cc1OC.O=C(O)C(=O)O` here?
A: 50 mmHg

species on record: Cavia porcellus; test: Coronary perfusion pressure of isolated guinea pig heart at dose 0.005 (ug/heart); assay type: functional; summary of the method: as §3

Q: With `COc1ccc(CCN(C)CCCC(c2ccccc2)c2ccccc2)cc1OC.O=C(O)C(=O)O` as the compound, how does the CPP read?
A: 48 mmHg

Q: `COc1ccc(CCN(C)CCC=C(c2ccccc2)c2ccccc2)cc1OC.O=C(O)C(=O)O` was tested. Which CPP did it give?
A: 48 mmHg

Q: With `COc1ccc(CCN(C)CCCC2(C#N)c3ccccc3-c3ccccc32)cc1OC.O=C(O)C(=O)O` as the compound, how does the CPP read?
A: 44.2 mmHg

Q: For `COc1ccc(CCN(C)CCCC(C#N)(c2ccccc2)c2ccccc2)cc1OC.[O-][Cl+3]([O-])([O-])O`, which CPP is on record?
A: 73 mmHg

Q: `COc1ccc(CCN(C)CCCC(c2ccccc2)(c2ccccc2)C(C)C)cc1OC.O=C(O)C(=O)O` was tested. Which CPP did it give?
A: 46.3 mmHg

species on record: Cavia porcellus; test: Coronary perfusion pressure of isolated guinea pig heart at dose 0.5 (ug/heart); assay type: functional; summary of the method: as §3

Q: Which CPP does the source give for `COc1ccc(CCN(C)CCCC(c2ccccc2)c2ccccc2)cc1OC.O=C(O)C(=O)O` here?
A: 48.7 mmHg

Q: With `COc1ccc(CCN(C)CCC=C(c2ccccc2)c2ccccc2)cc1OC.O=C(O)C(=O)O` as the compound, how does the CPP read?
A: 47.3 mmHg

Q: For `COc1ccc(CCN(C)CCCC2(C#N)c3ccccc3-c3ccccc32)cc1OC.O=C(O)C(=O)O`, which CPP is on record?
A: 42 mmHg

Q: Which CPP does the source give for `COc1ccc(CCN(C)CCCC(C#N)(c2ccccc2)c2ccccc2)cc1OC.[O-][Cl+3]([O-])([O-])O` here?
A: 71.2 mmHg

Q: `COc1ccc(CCN(C)CCCC(c2ccccc2)(c2ccccc2)C(C)C)cc1OC.O=C(O)C(=O)O` was tested. Which CPP did it give?
A: 49.3 mmHg
